The text below walks through data of ChEMBL document CHEMBL1130207, “Structure-activity relationships for acridine-substituted analogues of the mixed topoisomerase I/II inhibitor N-[2-(dimethylamino)ethyl]acridine-4-carboxamide” (J Med Chem, 1997).

Molecules are shown by their SMILES.

Test [1] concerns Jurkat. The test can be described thus: Inhibitory concentration required to reduce human Jurkat leukemia (JLC sensitive, wild type) cell number to 50% of control cultures. In kind it is functional, cell-based.
In test [2] the test system is Jurkat. The test can be described thus: Ratio of IC50 of Jurkat leukemia amsacrine (JLA) to the IC50 of Jurkat leukemia (JLC sensitive, wild type). In kind it is functional, Homo sapiens. Put shortly: (§1)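 Jurkat lines were each plated at 3.75 × 10³ per well and grown 4 days with drug: parental JL_C, amsacrine-resistant JL_A and doxorubicin-resistant JL_D. Growth was read by sulforhodamine assay. IC50 is the concentration giving 50% of control cell number. Ratio is IC50 in JL_A or JL_D divided by IC50 in JL_C.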

The subject of test [3] is Jurkat. The test can be described thus: Ratio of IC50 of mutant Jurkat leukemia (JLD) to the IC50 of Jurkat leukemia (JLC sensitive, wild type). In kind it is functional, Homo sapiens. Put shortly: as §1
Test [4] deals with P388. The test can be described thus: Inhibitory concentration required to reduce murine p388 leukemia cell number to 50% of control cultures. As to conditions: Mus musculus. In kind it is functional, cell-based.
The test system of test [5] is LLTC cell line. The test can be described thus: Inhibitory concentration required to reduce Lewis lung carcinoma cell number to 50% of control cultures. The class given is functional, cell-based. As to conditions: Mus musculus. Put shortly:
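Lewis lung carcinoma cells seeded at 10³ per well and exposed to drug for 4 days. Growth read by sulforhodamine assay; IC50 is the drug concentration (nM) that cuts cell number to 50% of control cultures. Value is the mean of at least two independent determinations done in duplicate; coefficient of variation 7.9–8.5%.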

In the case of `COc1cccc2c1C(=O)c1c(O)c3c(c(O)c1C2=O)C[C@@](O)(C(=O)CO)C[C@@H]3O[C@H]1C[C@H](N)[C@H](O)[C@H](C)O1` [DOXORUBICIN], the IC50 in test [1] came out at 9.6 nM; in test [4], 15 nM; in test [5], 22 nM. For the same molecule, the Ratio is 4.39 in test [2] and 12.7 in test [3].
